Test results published in ChEMBL document CHEMBL1124552 (J Med Chem, 1989).
“And” between values parts separate entries of the source, which are not always exact repeats. Equal entries are not always repeated.

Key:
[1] = Average half life period was determined; type: ADME
[2] = Half life period was determined; type: ADME; settings: rat
[3] = Half life period for first alkylation reaction was determined; type: ADME
Method in brief: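 Half-life derived from the k1 value (first alkylation, i.e. mustard disappearance), measured by 31P NMR in 1 M lutidine, "pH" 7.4, 37 °C, with trapping agent.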

[4] = Pka value at 20 degrees C
Method in brief: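 31P NMR chemical shift recorded in unbuffered water as a function of solution pH at 20 °C. The shift versus pH data were fitted to the Henderson–Hasselbalch equation to give the pKa.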

[5] = First order rate constant for Alkylation reaction by the compound (17 mM) at temperature 20 degrees C with 1 M lutidine at […] in the presence of 10 mol equiv of 2-mercaptoethanol; type: functional
[6] = First order rate constant for Alkylation reaction by the compound (17 mM) at temperature 27 degrees C with 1 M lutidine at pH 7.4 in the presence of 10 mol equiv of 2-mercaptoethanol; type: functional
Method in brief: (§1)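 Decomposition followed over time by 31P NMR in 1 M lutidine buffer made with D2O, "pH" 7.4 (meter reading plus 0.4 unit for the deuterium isotope effect), with 2-mercaptoethanol as trapping agent. Concentrations of species A, B and C were tracked against time, and k1 (first alkylation) and k2 (second alkylation) were derived from them.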

[7] = First order rate constant for Alkylation reaction by the compound (17 mM) at temperature 37 degrees C with 1 M lutidine at pH 7.4 in the presence of 10 mol equiv of 2-mercaptoethanol; type: functional; method in brief: as §1
[8] = First order rate constant for Alkylation reaction by the compound (17 mM) at temperature 37 degrees C with 1 M lutidine at pH 7.4 in the presence of 10 mol equiv of sodium thiosulfate; type: functional
Method in brief: (§2)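 Run by 31P NMR in 1 M lutidine (D2O), "pH" 7.4 (corrected meter reading), 37 °C, with 10 mol equiv sodium thiosulfate as trapping agent. Overlapping A, B and C resonances were resolved by least-squares fitting to three Lorentzians or by Lorentz–Gauss resolution enhancement. This gave concentration–time estimates, from which k1 and k2 were derived.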

[9] = First order rate constant for Alkylation reaction by the compound (17 mM) at temperature 47 degrees C with 1 M lutidine at pH 7.4 in the presence of 10 mol equiv of 2-mercaptoethanol; type: functional; method in brief: as §1
[10] = Second order rate constant for Alkylation reaction by the compound (11 mM) at temperature 20 degrees C with 1 M lutidine at pH 7.4 in the presence of 63 mol equiv of 2-mercaptoethanol; type: functional; method in brief: as §1
[11] = Second order rate constant for Alkylation reaction by the compound (17 mM) at temperature 27 degrees C with 1 M lutidine at pH 7.4 in the presence of 10 mol equiv of 2-mercaptoethanol; type: functional; method in brief: as §1
[12] = Second order rate constant for Alkylation reaction by the compound (17 mM) at temperature 37 degrees C with 1 M lutidine at pH 7.4 in the presence of 10 mol equiv of 2-mercaptoethanol; type: functional; method in brief: as §1
[13] = Second order rate constant for Alkylation reaction by the compound (17 mM) at temperature 37 degrees C with 1 M lutidine at pH 7.4 in the presence of 10 mol equiv of sodium thiosulfate; type: functional; method in brief: as §2
[14] = Second order rate constant for Alkylation reaction by the compound (17 mM) at temperature 47 degrees C with 1 M lutidine at pH 7.4 in the presence of 10 mol equiv of 2-mercaptoethanol; type: functional; method in brief: as §1
[15] = First order rate constant for Alkylation reaction by the compound (11 mM) at temperature 20 degrees C with 1 M lutidine at pH 7.4 in the presence of 63 mol equiv of 2-mercaptoethanol; type: functional; method in brief: as §1

| Compound | half-life [1] | half-life [2] | T1/2 [3] | Pka [4] | K1 [5] | K1 [6] | K1 [7] | K1 [8] | K1 [9] | K2 [10] | K2 [11] | K2 [12] | K2 [13] | K2 [14] | K1 [15] |
| --- | --- | --- | --- | --- | --- | --- | --- | --- | --- | --- | --- | --- | --- | --- | --- |
| OC1CCOP(NCCCl)N1CCCl (trans isomer) | 1.03 h | – | – | – | – | – | – | – | – | – | – | – | – | – | – |
| O=P1(NCCCl)OCCC(O)N1CCCl (stereo unspecified) [ALDOIFOSFAMIDE] | 0.733 h | 1 h | – | – | – | – | – | – | – | – | – | – | – | – | – |
| O=P(O)(NCCCl)NCCCl [PALIFOSFAMIDE] | – | – | 1.28 h and 2.85 h | 4.28 | 1.2 10e-3 min-1 | 2.36 10e-3 min-1 | 9.03 10e-3 min-1 | 8.29 10e-3 min-1 | 34.3 10e-3 min-1 | 0.63 10e-3 min-1 | 1.14 10e-3 min-1 | 4.05 10e-3 min-1 | 4.29 10e-3 min-1 | 20 10e-3 min-1 | 1.07 10e-3 min-1 |
